Screening results as filed in PubChem.
M4 PAM: potentiates acetylcholine response at human M4 receptor. CHO-K1 hM4/Gqi5, Fluo-8 calcium fluorescence, ACh EC20; 0% = ACh EC20, 100% = maximal ACh. activation, % at 3 µM. hit rate 0.4% among 360,000;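 active = activation above its plate's cutoff, the mean activation of sample wells plus 3 SD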
CHRM5 antagonist: antagonists of human muscarinic M5 receptor (CHRM5); CHO-hM5 cells, Fluo-8 calcium fluorescence, ACh EC80; inhibition, % at 3 µM; hit rate 0.59% among 360,000; AID 624040;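 active = inhibition above a per-plate cutoff, the mean of that plate's test compounds plus 3 SD, cut at about 27% in these data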;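 note: 0% = acetylcholine EC80 with DMSO and 100% = DMSO without agonist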
Target sequence (P08912 whole entry, looked up): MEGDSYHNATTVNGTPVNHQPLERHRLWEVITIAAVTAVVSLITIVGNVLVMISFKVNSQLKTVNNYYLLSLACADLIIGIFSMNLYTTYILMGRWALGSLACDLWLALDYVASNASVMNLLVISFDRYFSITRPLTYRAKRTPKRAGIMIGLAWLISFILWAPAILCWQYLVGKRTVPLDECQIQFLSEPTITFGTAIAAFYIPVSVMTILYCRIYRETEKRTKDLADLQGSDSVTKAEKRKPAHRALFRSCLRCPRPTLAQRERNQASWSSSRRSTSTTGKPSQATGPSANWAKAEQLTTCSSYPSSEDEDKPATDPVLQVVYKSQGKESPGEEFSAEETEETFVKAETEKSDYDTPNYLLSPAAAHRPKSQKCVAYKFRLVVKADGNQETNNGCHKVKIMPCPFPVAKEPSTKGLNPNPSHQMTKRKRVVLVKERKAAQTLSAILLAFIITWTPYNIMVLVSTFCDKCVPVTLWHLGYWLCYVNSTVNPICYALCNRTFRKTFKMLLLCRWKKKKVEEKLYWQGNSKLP
M5 ag: CHRM5 agonism in calcium assay; P08912; AID 624037; CHO-K1 hM5 cells, Fluo-8 calcium fluorescence; 0% DMSO wells, 100% maximal acetylcholine response; activation, % at 3 µM; hit rate 0.19% among 360,000;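 active = activation above the run's mean over test compounds plus 3 SD, cut at about 23% in these data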;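 note: signal is peak over basal fluorescence ratio across the kinetic read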
CHRM4 agonist: CHRM4 agonism in calcium assay. P08173. activation, % at 3 µM. hit rate 0.14% among 360,000. CHO-K1 hM4/Gqi5, Fluo-8 calcium fluorescence; vehicle 0%, full acetylcholine response 100%;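 active = activation above the run mean over all test wells plus 3 SD, cut at about 32% in these data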;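 note: peak over basal fluorescence ratio per well then scaled between controls; 0% = DMSO wells and 100% = acetylcholine at EC100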
CHRM5 PAM: potentiates acetylcholine response at human M5 receptor; P08912; CHO-K1 hM5, Fluo-8 calcium, ACh EC20 PAM; 0% = ACh EC20, 100% = ACh EC100; activation, % at 3 µM; hit rate 0.3% among 360,000; AID 624038;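 active = activation above the run cutoff, the mean activation of all test compounds plus 3 SD, cut at about 18% in these data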
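System – CHO-K1 hM5 cells · Compound – 3 µM, single dose · Incubation – compound preincubation 140 s before EC20 acetylcholine addition · Technique – Fluo-8 calcium fluorescence · Measure – Max/basal fluorescence ratio as % of EC20–EC100 ACh window · Benchmarks – low control EC20 acetylcholine (0%), high control EC100 acetylcholine (100%) · Replication – singlicate, one well per test compound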
CHRM4 antagonist: blocks acetylcholine activation of human M4 receptor. AID 624125. P08173. inhibition, % at 3 µM. hit rate 0.73% among 360,000. CHO-hM4 cells, ACh EC80, Fluo-8 calcium fluorescence;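 active = inhibition above its plate's cutoff, the mean inhibition of sample wells plus 3 SD, cut at about 27% in these data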;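 note: 0% = acetylcholine EC80 with DMSO and 100% = DMSO without agonist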
* marks the source's active call; other numbers are inactive results. In the library only some 1.8% were active in any assay of this set; here they are far more common.

How did CCN(CC)c1ncn(Cc2c(Cl)cccc2Cl)c2ncnc1-2 do in these assays?
M4 PAM: 52*; CHRM5 antagonist: -17; M5 ag: -9; CHRM4 agonist: 1; CHRM5 PAM: -2; CHRM4 antagonist: 20

Results for O=C(NCCN1CCOCC1)C1CC(=O)N(c2cccc(C(F)(F)F)c2)C1 (stereo not drawn) ?
M4 PAM: 6; CHRM5 antagonist: 4; M5 ag: 2; CHRM4 agonist: 1; CHRM5 PAM: 6; CHRM4 antagonist: 0

Results for CCCCn1c(N)c(N(CC(C)C)C(=O)CCC2CCCCC2)c(=O)[nH]c1=O ?
M4 PAM: 1; CHRM5 antagonist: 8; M5 ag: -3; CHRM4 agonist: 0; CHRM5 PAM: -2; CHRM4 antagonist: 2

Results for COc1cc(/C=C(\C#N)c2nc3ccccc3o2)ccc1O ?
M4 PAM: -23; CHRM5 antagonist: 46*; M5 ag: 53*; CHRM4 agonist: 30; CHRM5 PAM: -24; CHRM4 antagonist: 20

What do the screens show for `CCOC(=O)c1ccc(NC(=S)N2CCC(O)CC2)cc1`?
M4 PAM: 2; CHRM5 antagonist: 11; M5 ag: -3; CHRM4 agonist: 1; CHRM5 PAM: 0; CHRM4 antagonist: -7

What do the screens show for `O=C(COC(=O)c1cc([N+](=O)[O-])ccc1NCCO)Nc1cccc(S(=O)(=O)N2CCCC2)c1`?
M4 PAM: -15; CHRM5 antagonist: 15; M5 ag: -4; CHRM4 agonist: 5; CHRM5 PAM: -9; CHRM4 antagonist: 35*

What do the screens show for `COc1cc(S(=O)(=O)NCc2ccncc2)ccc1Br`?
M4 PAM: -3; CHRM5 antagonist: 35*; M5 ag: 2; CHRM4 agonist: 12; CHRM5 PAM: -16; CHRM4 antagonist: -4

What do the screens show for `Cc1c(C(=O)NC2CCC(C)CC2)oc2ccccc12` (stereo not drawn)?
M4 PAM: -1; CHRM5 antagonist: 12; M5 ag: 0; CHRM4 agonist: -1; CHRM5 PAM: -1; CHRM4 antagonist: -3

Results for O=C(c1cccs1)N1CCN=C1SCc1cccnc1 ?
M4 PAM: 12; CHRM5 antagonist: 22; M5 ag: 8; CHRM4 agonist: 3; CHRM5 PAM: 20*; CHRM4 antagonist: -7

Results for Cc1ccccc1C(=O)OC1CCN(C)CC1 ?
M4 PAM: -8; CHRM5 antagonist: 12; M5 ag: -9; CHRM4 agonist: 0; CHRM5 PAM: -20; CHRM4 antagonist: 9

How did Nc1nonc1-n1nnc(C(=O)N/N=C/c2cccs2)c1-c1ccc2c(c1)OCO2 do in these assays?
M4 PAM: -4; CHRM5 antagonist: -21; M5 ag: 57*; CHRM4 agonist: 69*; CHRM5 PAM: -2; CHRM4 antagonist: -11

Results for O=C(c1ccc(F)cc1)N1CCCN(c2nc(-c3ccccc3)ns2)CC1 ?
M4 PAM: -4; CHRM5 antagonist: -13; M5 ag: 6; CHRM4 agonist: 2; CHRM5 PAM: 20*; CHRM4 antagonist: -11

How did Cc1cc(C(=O)N2CCN(c3ccc([N+](=O)[O-])cc3)CC2)c(C)o1 do in these assays?
M4 PAM: -2; CHRM5 antagonist: 9; M5 ag: 2; CHRM4 agonist: 6; CHRM5 PAM: -13; CHRM4 antagonist: -8

What do the screens show for `Cc1cc2cc(CNC(=S)NC3CCCCC3)ccc2[nH]1`?
M4 PAM: 11; CHRM5 antagonist: 6; M5 ag: 1; CHRM4 agonist: 2; CHRM5 PAM: -2; CHRM4 antagonist: -9

How did Cc1csc(NC(=O)CSc2nnc(Cn3c(=O)sc4ccccc43)n2-c2ccccc2)n1 do in these assays?
M4 PAM: 29*; CHRM5 antagonist: 6; M5 ag: 3; CHRM4 agonist: 4; CHRM5 PAM: -6; CHRM4 antagonist: -5

How did COc1ccc(NS(=O)(=O)c2ccc(C(=O)N(C)Cc3ccc(C)o3)cc2)cc1 do in these assays?
M4 PAM: -4; CHRM5 antagonist: -2; M5 ag: 28*; CHRM4 agonist: 14; CHRM5 PAM: -4; CHRM4 antagonist: -3

Results for CCOC(=O)C1=CCN(S(=O)(=O)c2ccccc2Br)C1c1cccc(F)c1 (stereo not drawn) ?
M4 PAM: -9; CHRM5 antagonist: -4; M5 ag: -5; CHRM4 agonist: 5; CHRM5 PAM: -6; CHRM4 antagonist: -12

How did Cc1cccc(NC(=O)c2sc3nc(-c4ccc(F)cc4)cn3c2C)n1 do in these assays?
M4 PAM: -7; CHRM5 antagonist: 32*; M5 ag: -7; CHRM4 agonist: 4; CHRM5 PAM: -18; CHRM4 antagonist: 0

Results for OC(c1cccs1)(c1cccs1)C1C[N+]2(CF)CCC1CC2 (stereo not drawn) ?
M4 PAM: -40; CHRM5 antagonist: 63*; M5 ag: -7; CHRM4 agonist: 1; CHRM5 PAM: -15; CHRM4 antagonist: 68*

What do the screens show for `N/C(CC(=O)NC1CCCCC1)=N\OCC(=O)Nc1ccc(Cl)c(Cl)c1`?
M4 PAM: 8; CHRM5 antagonist: 14; M5 ag: 1; CHRM4 agonist: 6; CHRM5 PAM: -4; CHRM4 antagonist: 22

Results for C=CC[C@H](CC(=O)N(CCO)Cc1ccccc1)C(=O)NC[C@H](OC(=O)[C@@H](CC=C)Cc1ccc(F)cc1)c1ccccc1 ?
M4 PAM: -14; CHRM5 antagonist: 20; M5 ag: 0; CHRM4 agonist: 21; CHRM5 PAM: -30; CHRM4 antagonist: 30*

Results for O=C(C1CCCO1)N1CCN(C(c2ccccc2)c2ccccc2)CC1 (stereo not drawn) ?
M4 PAM: -7; CHRM5 antagonist: -4; M5 ag: -7; CHRM4 agonist: 0; CHRM5 PAM: -1; CHRM4 antagonist: 2

Results for Cc1ccccc1N1Cc2ccccc2C1=O ?
M4 PAM: 2; CHRM5 antagonist: -4; M5 ag: 0; CHRM4 agonist: 1; CHRM5 PAM: 4; CHRM4 antagonist: -13

What do the screens show for `COc1ccc(/C=C/C(=O)NC(=S)NNC(=O)c2cnccn2)cc1`?
M4 PAM: 0; CHRM5 antagonist: -1; M5 ag: 1; CHRM4 agonist: 0; CHRM5 PAM: -1; CHRM4 antagonist: 2

Results for COC(c1ccccc1)c1nnc(CCC(=O)N2CCCCCCC2)o1 (stereo not drawn) ?
M4 PAM: 18*; CHRM5 antagonist: 5; M5 ag: 0; CHRM4 agonist: 3; CHRM5 PAM: 2; CHRM4 antagonist: -18

What do the screens show for `CN(C)C(CNC1CC(C)(C)NC(C)(C)C1)c1cccc(F)c1` (stereo not drawn)?
M4 PAM: -4; CHRM5 antagonist: -1; M5 ag: -2; CHRM4 agonist: 1; CHRM5 PAM: 1; CHRM4 antagonist: 12

How did O=C(CO)c1c[nH]c2ccccc12 do in these assays?
M4 PAM: 0; CHRM5 antagonist: 1; M5 ag: 1; CHRM4 agonist: 2; CHRM5 PAM: 2; CHRM4 antagonist: -2
